Measurements published in ChEMBL document CHEMBL1156071, “Novel L-xylose derivatives as selective sodium-dependent glucose cotransporter 2 (SGLT2) inhibitors for the treatment of type 2 diabetes” (J Med Chem, 2009).
Blank lines part the entries; values can stand above or below the compound they belong to. Activity calls are given as the source filed them. The rule behind the calls is not given here.

Tests used:
[1] = biological target: T1, Sodium/glucose cotransporter 2 (Mus musculus, UniProt Q923I7); experiment: Inhibition of mouse SGLT2-mediated [14C]alpha-methylglucopyranoside uptake by cell based assay
T1 sequence (Q923I7 whole entry): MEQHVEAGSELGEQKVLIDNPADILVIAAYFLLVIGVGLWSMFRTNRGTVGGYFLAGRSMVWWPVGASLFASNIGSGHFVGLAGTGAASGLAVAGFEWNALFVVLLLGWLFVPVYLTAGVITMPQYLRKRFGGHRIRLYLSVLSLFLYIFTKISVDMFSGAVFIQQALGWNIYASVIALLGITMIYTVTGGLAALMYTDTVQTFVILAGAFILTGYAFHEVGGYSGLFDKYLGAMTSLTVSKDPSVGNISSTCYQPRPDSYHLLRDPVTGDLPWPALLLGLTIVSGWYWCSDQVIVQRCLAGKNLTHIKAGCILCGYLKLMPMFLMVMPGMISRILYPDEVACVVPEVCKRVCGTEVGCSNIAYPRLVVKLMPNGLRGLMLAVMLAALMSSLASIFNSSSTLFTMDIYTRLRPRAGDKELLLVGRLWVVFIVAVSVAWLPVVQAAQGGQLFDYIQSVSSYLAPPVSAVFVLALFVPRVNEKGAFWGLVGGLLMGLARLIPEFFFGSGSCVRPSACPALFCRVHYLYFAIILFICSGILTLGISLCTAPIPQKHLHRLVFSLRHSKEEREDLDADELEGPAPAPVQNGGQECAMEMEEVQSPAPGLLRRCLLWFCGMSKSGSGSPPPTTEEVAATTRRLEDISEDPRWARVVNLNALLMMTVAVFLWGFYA

[2] = biological target: T2, Sodium/glucose cotransporter 2 (Homo sapiens, UniProt P31639); experiment: Inhibition of human SGLT2 expressed in HEK293 cells assessed as inhibition of [14C]alpha-methylglucopyranoside uptake; assay type: cell-based
T2 sequence (P31639 whole entry): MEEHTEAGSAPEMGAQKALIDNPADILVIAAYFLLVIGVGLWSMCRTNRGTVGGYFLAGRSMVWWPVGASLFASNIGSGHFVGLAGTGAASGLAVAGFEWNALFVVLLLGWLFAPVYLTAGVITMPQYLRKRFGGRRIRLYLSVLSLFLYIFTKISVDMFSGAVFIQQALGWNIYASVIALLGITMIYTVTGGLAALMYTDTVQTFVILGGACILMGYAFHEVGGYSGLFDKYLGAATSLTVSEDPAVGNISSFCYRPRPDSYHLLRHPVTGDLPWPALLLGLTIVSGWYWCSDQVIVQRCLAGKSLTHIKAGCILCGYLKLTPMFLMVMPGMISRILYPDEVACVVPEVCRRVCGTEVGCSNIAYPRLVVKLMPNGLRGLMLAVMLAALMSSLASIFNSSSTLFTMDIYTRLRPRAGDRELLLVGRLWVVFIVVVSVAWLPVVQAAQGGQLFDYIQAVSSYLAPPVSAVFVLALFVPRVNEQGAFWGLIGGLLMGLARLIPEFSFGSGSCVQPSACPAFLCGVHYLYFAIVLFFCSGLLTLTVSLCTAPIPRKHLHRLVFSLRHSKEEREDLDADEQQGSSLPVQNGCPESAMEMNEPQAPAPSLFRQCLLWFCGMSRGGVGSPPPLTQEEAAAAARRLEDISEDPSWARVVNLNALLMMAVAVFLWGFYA
Method in brief: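 Cells stably expressing human SGLT2 were used to measure sodium-coupled uptake of [14C]α-methylglucopyranoside, a metabolically stable SGLT-specific glucose analogue. Uptake was measured across increasing compound concentrations, and IC50 was derived from the inhibition of uptake.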

Mus musculus [3] = experiment: Half life in mouse at 10 mg/kg, po; assay type: ADME, organism-based; design: dose 10 mg/kg, route oral; details: in vivo
[4] = (§1) Tmax in mouse at 10 mg/kg, po; assay type: ADME, organism-based; design: dose 10 mg/kg, route oral; details: in vivo
[5] = (§2) Cmax in mouse at 10 mg/kg, po; assay type: ADME, organism-based; design: dose 10 mg/kg, route oral; details: in vivo
[6] = (§3) AUC(last) in mouse at 10 mg/kg, po; assay type: ADME, organism-based, Plasma; design: time 0 - last, dose 10 mg/kg, route oral; details: plasma
[7] = (§4) AUC (0 to infinity) in mouse at 10 mg/kg, po; assay type: ADME, organism-based, Plasma; design: time infinity, dose 10 mg/kg, route oral; details: plasma
[8] = (§5) Apparent volume of distribution with respect to the bioavailability in mouse at 10 mg/kg, po; assay type: ADME, organism-based; details: in vivo, read-out: Vc/F
[9] = Apparent oral clearance in mouse at 10 mg/kg, po; assay type: ADME, organism-based; design: dose 10 mg/kg, route oral; details: in vivo
[10] = (§6) Mean resident time in mouse at 10 mg/kg, po; assay type: ADME, organism-based; design: dose 10 mg/kg, route oral; details: in vivo
Mus musculus [11] = experiment: Oral bioavailability in mouse at 10 mg/kg; assay type: ADME, organism-based; details: in vivo
[12] = (§7) Half life in mouse at 1 mg/kg, iv; assay type: ADME, organism-based; design: dose 1 mg/kg, route intravenous; details: in vivo
[13] = (§8) Tmax in mouse at 1 mg/kg, iv; assay type: ADME, organism-based; design: dose 1 mg/kg, route intravenous; details: in vivo
[14] = (§9) AUC (0 to infinity) in mouse at 1 mg/kg, iv; assay type: ADME, organism-based, Plasma; design: dose 1 mg/kg, route intravenous, time infinity; details: plasma
Mus musculus [15] = experiment: Apparent volume of distribution with respect to the bioavailability in mouse at 1 mg/kg, iv; assay type: ADME, organism-based; details: in vivo
[16] = Clearance in mouse at 1 mg/kg, iv; assay type: ADME, organism-based; design: dose 1 mg/kg, route intravenous; details: in vivo
[17] = (§10) Mean resident time in mouse at 1 mg/kg, iv; assay type: ADME, organism-based; design: dose 1 mg/kg, route intravenous; details: in vivo
[18] = (§11) Volume of distribution at steady state in mouse at 1 mg/kg, iv; assay type: ADME, organism-based; design: dose 1 mg/kg, route intravenous; details: in vivo, read-out: Vdss
Mus musculus [19] = experiment: Induction of glucosuria in high fat diet induced obese albino C57 mouse at 10 to 100 mg/kg, po administered as single administration measured after 17 hrs by glucose excretion assay; assay type: functional, organism-based
Method in brief: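 Adult C57 diet-induced obese mice were given one oral gavage dose spanning 10 to 100 mg/kg. Urinary glucose excretion was measured over the first 17 h after dosing, n = 6 per group, with a vehicle-treated group included.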

Mus musculus [20] = experiment: as §1; assay type: ADME, organism-based; design: dose 10 mg/kg, route oral; details: in vivo
Mus musculus [21] = experiment: as §2; assay type: ADME, organism-based; design: dose 10 mg/kg, route oral; details: in vivo
Mus musculus [22] = experiment: as §3; assay type: ADME, organism-based, Plasma; design: time 0 - last, dose 10 mg/kg, route oral; details: in vivo
Mus musculus [23] = experiment: as §4; assay type: ADME, organism-based, Plasma; design: time infinity, dose 10 mg/kg, route oral; details: in vivo
Mus musculus [24] = experiment: as §5; assay type: ADME, organism-based; details: in vivo
Mus musculus [25] = experiment: as §6; assay type: ADME, organism-based; design: dose 10 mg/kg, route oral; details: in vivo
Mus musculus [26] = experiment: as §7; assay type: ADME, organism-based; design: dose 1 mg/kg, route intravenous; details: in vivo
Mus musculus [27] = experiment: as §8; assay type: ADME, organism-based; design: dose 1 mg/kg, route intravenous; details: in vivo
Mus musculus [28] = experiment: as §9; assay type: ADME, organism-based, Plasma; design: dose 1 mg/kg, route intravenous, time infinity; details: in vivo
Mus musculus [29] = experiment: as §10; assay type: ADME, organism-based; design: dose 1 mg/kg, route intravenous; details: in vivo
Mus musculus [30] = experiment: as §11; assay type: ADME, organism-based; design: dose 1 mg/kg, route intravenous; details: in vivo
Mus musculus [31] = experiment: Induction of glucosuria in high fat diet induced obese albino C57 mouse at 75 mg/kg, po administered as single administration measured after 24 hrs by glucose excretion assay; assay type: functional, organism-based; design: dose 75 mg/kg
Method in brief: (§12)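 DIO mice received one dose, either by oral gavage or as a dietary admixture. Urinary glucose excretion was then followed past 24 h, n = 6.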

Mus musculus [32] = experiment: Induction of glucosuria in high fat diet induced obese albino C57 mouse at 30 mg/kg, po administered as single administration measured after 24 hrs by glucose excretion assay; assay type: functional, organism-based; design: dose 30 mg/kg; method in brief: as §12
Mus musculus [33] = experiment: Induction of glucosuria in high fat diet induced obese albino C57 mouse at 75 mg/kg administered through diet measured after 24 hrs by glucose excretion assay; assay type: functional, organism-based; design: dose 75 mg/kg; method in brief: as §12
Mus musculus [34] = experiment: Induction of glucosuria in high fat diet induced obese albino C57 mouse at 26 mg/kg administered daily through diet for 4 consecutive days by glucose excretion assay; assay type: functional, organism-based; design: dose 26 mg/kg
Method in brief: (§13)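 DIO mice received the compound as a dietary admixture for 4 consecutive days. Average daily intakes were 8, 26, 77 and 259 mg/kg. Urinary glucose excretion was measured each day, n = 6.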

Mus musculus [35] = experiment: Induction of glucosuria in high fat diet induced obese albino C57 mouse at 77 mg/kg administered daily through diet for 4 consecutive days by glucose excretion assay; assay type: functional, organism-based; design: dose 77 mg/kg; method in brief: as §13
Mus musculus [36] = experiment: Induction of glucosuria in high fat diet induced obese albino C57 mouse at 259 mg/kg administered daily through diet for 4 consecutive days by glucose excretion assay; assay type: functional, organism-based; design: dose 259 mg/kg; method in brief: as §13

Compound: CCOc1ccc(Cc2cc([C@@H]3OC(OC)[C@@H](O)[C@H](O)[C@H]3O)ccc2Cl)cc1 (mixture of isomers; 7a) [listing 2 of 2 here]
Activity (Mus musculus [19]): Dose-dependent effect

Compound: CCOc1ccc(Cc2cc([C@@H]3OC(OC)[C@@H](O)[C@H](O)[C@H]3O)ccc2Cl)cc1 (mixture of isomers; 7b)
IC50 [1]: 280 nM
IC50 [2]: 4800 nM

Compound: CCOc1ccc(Cc2cc([C@@H]3OC(OC)[C@@H](O)[C@H](O)[C@H]3O)ccc2Cl)cc1 (mixture of isomers; 7c) [listing 2 of 2 here]
Activity (Mus musculus [31]): Active
Activity (Mus musculus [19]): Dose-dependent effect
Activity (Mus musculus [32]): Active
Activity (Mus musculus [33]): Active
Activity (Mus musculus [34]): Active
Activity (Mus musculus [35]): Active
Activity (Mus musculus [36]): Active

Compound: CCOc1ccc(C(=O)c2cc([C@@H]3OC(OC)[C@@H](O)[C@H](O)[C@H]3O)ccc2Cl)cc1 (single isomer, unassigned)
IC50 [1]: 57 nM
IC50 [2]: 100 nM

Compound: CCOc1ccc(Cc2cc([C@@H]3OC(OC(C)C)[C@@H](O)[C@H](O)[C@H]3O)ccc2Cl)cc1 (stereo in doubt; 9b)
IC50 [1]: 15 nM
IC50 [2]: 33 nM

Further compounds by falling IC50 [1], results first:

IC50 [1]: 7.1 nM
IC50 [2]: 25 nM
t1/2 (Mus musculus [3]): 2.76 h
Tmax [4]: 0.38 h
Cmax [5]: 4.38 µM
AUC(0-t) [6]: 8.19 µM·h
AUC(0-inf) [7]: 11.7 µM·h
Vd/F [8]: 8.48 L/kg
CL/F [9]: 35.4 mL/min/kg
MRT [10]: 4.6 h
F (Mus musculus [11]): 61.2%
half-life [12]: 1.07 h
Tmax [13]: 0.38 h
AUC(0-inf) [14]: 1.91 µM·h
Vc/F (Mus musculus [15]): 1.91 L/kg
clearance [16]: 22.5 mL/min/kg
MRT [17]: 1.62 h
Vd [18]: 1.98 L/kg
Compound: CCOc1ccc(Cc2cc([C@@H]3OC(OC)[C@@H](O)[C@H](O)[C@H]3O)ccc2Cl)cc1 (mixture of isomers; 7a) [listing 1 of 2 here]

IC50 [1]: 7.1 nM
IC50 [2]: 25 nM
Compound: CCOc1ccc(Cc2cc([C@@H]3OC(OC)[C@@H](O)[C@H](O)[C@H]3O)ccc2Cl)cc1 (stereo in doubt; 6a)

IC50 [1]: 6.3 nM
IC50 [2]: 14 nM
t1/2 (Mus musculus [3]): 6.96 h
Tmax (Mus musculus [20]): 0.25 h
Cmax (Mus musculus [21]): 6.49 µM
AUC (Mus musculus [22]): 16.191 µM·h
AUC (Mus musculus [23]): 17.458 µM·h
Vc/F (Mus musculus [24]): 14.2 L/kg
MRT (Mus musculus [25]): 8.44 h
F (Mus musculus [11]): 100%
t1/2 (Mus musculus [26]): 1.29 h
Tmax (Mus musculus [27]): 0.25 h
AUC (Mus musculus [28]): 1.481 µM·h
Vc/F (Mus musculus [15]): 3.08 L/kg
MRT (Mus musculus [29]): 1.77 h
Vdss (Mus musculus [30]): 2.93 L/kg
Compound: CCOc1ccc(Cc2cc([C@@H]3OC(OC)[C@@H](O)[C@H](O)[C@H]3O)ccc2Cl)cc1 (mixture of isomers; 7c) [listing 1 of 2 here]
